Assay outcomes: PubChem BioAssay, Sanford-Burnham Center for Chemical Genomics
DNMT1 inh – DNMT1 (human) enzyme inhibition. P26358. DNMT1 molecular beacon, Hinp1I cleavage, fluorescence. inhibition (reported as % activation of signal), % at 10 µM. actives 0.83% (n = 360,000). AID 588458; in the data active means inhibition above about 50%
STEP inh – blocks human striatal-enriched tyrosine phosphatase. inhibition, % at 20 µM. P54829. recombinant STEP, OMFP fluorogenic substrate, fluorescence. actives 0.25% (n = 360,000);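 active means inhibition at 20 µM, scaled per plate between control wells, above about 37%, limit read from the data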;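 further: 0% = DMSO with enzyme and substrate and 100% = substrate only without enzyme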
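Also added – OMFP at 25 µM · Test system – STEP tyrosine phosphatase · Technique – FITC-channel fluorescence of OMFP product · Schedule – 20 min at room temperature, dark · Evaluation – control-normalized % inhibition with plate pattern correction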
Scp1 inh – inhibitors of human Scp-1 phosphatase; inhibition, % at 20 µM; Q9GZU7; Recombinant Scp1, phosphopeptide, malachite green phosphate absorbance; actives 0.88% (n = 340,000);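 active means inhibition above about 50% at 20 µM, limit read from the data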;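 further: plate controls were DMSO wells with enzyme for no effect and wells lacking enzyme for full effect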
Target sequence (Q9GZU7 76-261 limits assumed): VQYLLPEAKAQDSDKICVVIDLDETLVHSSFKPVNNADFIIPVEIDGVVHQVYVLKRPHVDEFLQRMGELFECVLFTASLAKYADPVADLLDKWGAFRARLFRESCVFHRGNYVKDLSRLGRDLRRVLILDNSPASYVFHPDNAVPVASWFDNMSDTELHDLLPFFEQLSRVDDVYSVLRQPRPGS
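System: truncated SCP-1 phosphatase (76-261aa); medium: Tris acetate buffer pH 5.5 with MgCl2 and Tween-20; incubation: 45 min room-temperature reaction, 5 min colour, 30 min stabiliser; compound: single 20 µM dose, 1% DMSO; reagent: Phosphorylated 17-residue peptide substrate; read-out: % inhibition at 20 µM; technique: colorimetric free-phosphate detection, absorbance 630 nm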
SUMO1-SIM PPI – SUMO1-SIM interaction modulation; SUMO1 binding to a labelled peptide, TR-FRET, 1 h; actives 0.33% (n = 360,000); inhibition, % at 20 µM; P63165; in the data active means inhibition above about 37%
LMPTP inh – blocks human LMPTP phosphatase; P24666; recombinant LMPTP-A, OMFP fluorogenic substrate, fluorescence intensity; inhibition, % at 20 µM; actives 0.22% (n = 360,000); AID 651560;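 active means compounds that cut the enzyme signal by at least half of the control window in the single-dose screen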;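 further: plate controls were DMSO wells with enzyme plus substrate for no effect and substrate without enzyme for full effect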
Target sequence (P24666 whole entry, looked up): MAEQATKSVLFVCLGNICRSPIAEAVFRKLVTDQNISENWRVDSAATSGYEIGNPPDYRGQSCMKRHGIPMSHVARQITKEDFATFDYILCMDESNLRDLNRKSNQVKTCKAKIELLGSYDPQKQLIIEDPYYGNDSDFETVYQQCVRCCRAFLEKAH
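Buffer or medium: Bis-Tris pH 6.0, DTT, detergent; Assay system: LMPTP-A enzyme; Quantity: 0.625 nM enzyme; Detection: endpoint fluorescence intensity; Times: 50 min dark incubation at room temperature; Controls: substrate-only low control, DMSO enzyme-plus-substrate high control; Doses: single 20 µM dose; Read-out: percent inhibition versus substrate-only and uninhibited controls; Reagent: 400 µM OMFP.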
CSN deneddyl inh – inhibitors of human CSN-mediated cullin deneddylation. AID 651999. Q92905. actives 0.38% (n = 360,000). inhibition, % at 12.5 µM. Purified CSN, SCF-Nedd8-OG deneddylation, fluorescence polarization;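 active means pattern-corrected inhibition above about 35%, with an unprinted fluorescence ratio check between 0.5 and 1.5, limit read from the data, passing the limit was not always enough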;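 further: 0% = enzyme with substrate and 100% = substrate without enzyme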
Target sequence (Q92905 whole entry, looked up, one chain of several): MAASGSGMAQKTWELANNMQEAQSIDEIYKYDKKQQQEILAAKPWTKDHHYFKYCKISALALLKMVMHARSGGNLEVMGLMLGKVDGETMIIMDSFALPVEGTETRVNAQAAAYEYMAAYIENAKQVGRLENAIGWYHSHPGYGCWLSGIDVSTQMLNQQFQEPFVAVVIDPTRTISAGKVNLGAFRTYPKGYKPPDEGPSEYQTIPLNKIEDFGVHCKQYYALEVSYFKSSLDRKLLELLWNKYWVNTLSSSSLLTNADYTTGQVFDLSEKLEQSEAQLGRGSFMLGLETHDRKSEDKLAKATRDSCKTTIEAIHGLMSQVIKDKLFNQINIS
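assay system = purified human Csn5 enzyme expressed in HEK293T cells | amount = 0.24 nM enzyme | buffer or medium = Tris/NaCl/DTT buffer, pH 7.5 | reagent = 10 nM SCFSkp2-Nedd8OG | compound = one concentration, 12.5 µM, 0.25% DMSO | times = 90 min reaction at room temperature | signal = FP | read-out basis = % inhibition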
DNMT1 confirm – confirmation of human DNMT1 inhibitors. actives 8% (n = 2,300). inhibition, % at 10 µM. shares compounds with DNMT1 inh. DNMT1 molecular beacon HinP1I cleavage, fluorescence;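 active means average inhibition of at least 30% in the single-concentration confirmation test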
Beacon interf – shows spectral interference in the DNMT1 beacon assay | shares compounds with DNMT1 inh | DNMT1 molecular beacon spectral interference counterscreen, fluorescence 485/520 | activation (fluorescence interference), % at 10 µM | actives 1% (n = 2,300) | AID 602387;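 active means activation of at least 30% at 10 µM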;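 further: DNMT1 catalytic domain with a HinP1I cleavage step and a FAM/dabcyl DNA beacon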
Starred values were filed as active, the others as inactive. Shown are actives, neighbours in structure and some others; about 1.9% of the full set was active somewhere.

`Cc1ccccc1C1NC(=O)c2ccccc2O1` (stereo not drawn) gave DNMT1 inh 75*, STEP inh -7, Scp1 inh 1, SUMO1-SIM PPI 6, LMPTP inh -1, CSN deneddyl inh -2, DNMT1 confirm 4 and Beacon interf 5.
`COc1ccc(/C=C/C(=O)C(C)(C)C)cc1OC` gave DNMT1 inh 50*, STEP inh 0, Scp1 inh -8, SUMO1-SIM PPI -12, LMPTP inh -1, CSN deneddyl inh 2, DNMT1 confirm 4 and Beacon interf 4.
`COc1ccc(/C=N/n2c(C)nc3c([nH]c4ccccc43)c2=O)cc1CN1CCCC(C)(C)C1` gave DNMT1 inh 54*, STEP inh 10, Scp1 inh -4, SUMO1-SIM PPI -3, LMPTP inh 1, CSN deneddyl inh 7, DNMT1 confirm 4 and Beacon interf 3.
Screening C[C@H](CO)N1C[C@H](C)[C@@H](CN(C)S(=O)(=O)c2cn(C)cn2)Oc2ccc(NC(=O)Nc3ccc4c(c3)OCO4)cc2C1=O returned DNMT1 inh -1, STEP inh -1, Scp1 inh -5, SUMO1-SIM PPI -4, LMPTP inh 0 and CSN deneddyl inh -3.
For CCCS(=O)(=O)N1CCCC(C(=O)Oc2ccc(OC)cc2)C1 (stereo not drawn) the results were DNMT1 inh 83*, STEP inh 0, Scp1 inh -2, SUMO1-SIM PPI -1, LMPTP inh 0, CSN deneddyl inh -2, DNMT1 confirm 0 and Beacon interf 2.
Screening O=C(COC(=O)c1ccccc1Oc1ccccc1)NCc1ccco1 returned DNMT1 inh 55*, STEP inh -2, Scp1 inh 70*, SUMO1-SIM PPI 2, LMPTP inh 0, CSN deneddyl inh 6, DNMT1 confirm 10 and Beacon interf 4.
COc1cc2ccc(CC(N)=O)cc2cc1OC was read as DNMT1 inh 52*, STEP inh -1, SUMO1-SIM PPI 8, LMPTP inh 22, CSN deneddyl inh 0, DNMT1 confirm -1 and Beacon interf -1.
Screening O=C(Nc1ccc(S(=O)(=O)Nc2nccs2)cc1)c1ccncc1 returned DNMT1 inh 3, STEP inh -3, SUMO1-SIM PPI -4, LMPTP inh -1 and CSN deneddyl inh 4.
O=C(Nc1ccc2oc(=O)ccc2c1)c1ccccc1[N+](=O)[O-] was read as DNMT1 inh 0, STEP inh -1, Scp1 inh -3, SUMO1-SIM PPI -17, LMPTP inh 0 and CSN deneddyl inh -1.
For O=C(CSc1nc(=O)n(CCCN2CCOCC2)c2c1CCC2)Nc1cccc(F)c1 the results were DNMT1 inh 0, STEP inh 1, Scp1 inh 4, SUMO1-SIM PPI 0, LMPTP inh 2 and CSN deneddyl inh -1.
Screening CCC(C(=O)NC1CCCCC1)N(Cc1cccs1)C(=O)c1snc(C(N)=O)c1N (stereo not drawn) returned DNMT1 inh 3, STEP inh 2, Scp1 inh -5, SUMO1-SIM PPI -7, LMPTP inh 0 and CSN deneddyl inh 0.
CCN(C(=O)COC(=O)c1nccnc1N)c1cccc2ccccc12 was read as DNMT1 inh 61*, STEP inh -3, Scp1 inh -12, SUMO1-SIM PPI -17, LMPTP inh -1, CSN deneddyl inh 5, DNMT1 confirm 3 and Beacon interf 3.
For O=C(Oc1ccc(/C=N/Nc2ccccc2)cc1)c1ccccc1 the results were DNMT1 inh 0, STEP inh -1, Scp1 inh -4, SUMO1-SIM PPI -2, LMPTP inh 1 and CSN deneddyl inh 3.
`O=S(=O)(c1ccc2c(c1)C(O)c1ccccc1CC2)C(F)(F)F` (stereo not drawn) gave DNMT1 inh 4, STEP inh -5, Scp1 inh 4, SUMO1-SIM PPI -5, LMPTP inh 2 and CSN deneddyl inh -2.
For CCc1ccc(CN(Cc2cccnc2)C(=O)/C=C/c2ccc(OC)cc2)cc1 the results were DNMT1 inh 57*, STEP inh -1, Scp1 inh 10, SUMO1-SIM PPI -27, LMPTP inh 3, CSN deneddyl inh 26, DNMT1 confirm 2 and Beacon interf 0.
Screening COc1ccc2oc(C(=O)Nc3ccc(N4CCOCC4)cc3)c(C)c2c1 returned DNMT1 inh 51*, STEP inh 2, Scp1 inh 15, SUMO1-SIM PPI 2, LMPTP inh 2, CSN deneddyl inh 1, DNMT1 confirm 21 and Beacon interf 2.
`CO/N=C(\C)C(Cc1ccc(Cl)nc1)Cc1ccc(Cl)nc1` gave DNMT1 inh -1, STEP inh -1, Scp1 inh -16, SUMO1-SIM PPI 2, LMPTP inh 0 and CSN deneddyl inh -2.
CCCCn1c(SCC(=O)N2CCCC2)nc2cc(S(N)(=O)=O)ccc21 was read as DNMT1 inh -1, STEP inh 7, Scp1 inh -2, SUMO1-SIM PPI 1, LMPTP inh -1 and CSN deneddyl inh -8.
Screening Cn1ccnc1C(O)c1ccccc1 (stereo not drawn) returned DNMT1 inh 3, STEP inh -3, Scp1 inh -3, SUMO1-SIM PPI 2, LMPTP inh -4 and CSN deneddyl inh -13.
Screening Oc1ccc(/C=N/Nc2ccnc3cc(Cl)ccc23)c(O)c1 returned DNMT1 inh 84*, STEP inh 6, Scp1 inh -9, SUMO1-SIM PPI 112*, LMPTP inh 33, CSN deneddyl inh 24, DNMT1 confirm 4 and Beacon interf 0.
Screening Clc1ccc(Oc2ncnc3oc(-c4ccccc4)cc23)cc1 returned DNMT1 inh 56*, STEP inh 3, Scp1 inh -3, SUMO1-SIM PPI 12, LMPTP inh 0, CSN deneddyl inh -1, DNMT1 confirm 2 and Beacon interf 4.
`CC1(C)CC(NC(=O)c2ccccc2)CC(C)(C)N1` gave DNMT1 inh 101*, STEP inh 0, Scp1 inh 0, SUMO1-SIM PPI 3, LMPTP inh 0, CSN deneddyl inh 0, DNMT1 confirm -1 and Beacon interf 1.
For CCCCn1c(N)c(N(CCC(C)C)C(=O)C2CCCC2)c(=O)[nH]c1=O the results were DNMT1 inh 4, STEP inh -1, Scp1 inh -5, SUMO1-SIM PPI -3, LMPTP inh 0 and CSN deneddyl inh 1.
